# A selection: hits, their analogues and other compounds. The true share with any hit is near 3.5%.
# PGC1a acetyl inh = PGC1a acetylation modulation, inhibitor mode | U2OS PGC1a acetylation, AlphaScreen anti-acetyl-lysine; with virally co-expressed GCN5 acetyltransferase | actives 0.17% (n = 350,000) | inhibition, % at 15.6 µM | AID 651687;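 active means every replicate shows inhibition of at least 40%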;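 further: 0% = neutral control wells and 100% = positive control wells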
# Env fusion inh = HIV envelope-mediated fusion inhibition | HeLa-JRFL Env/CEM21 cell fusion, luciferase | actives 1.1% (n = 360,000) | inhibition, % at 12.3 µM;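 active means mean replicate inhibition score of at least 50 and every replicate individually at or above 50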;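 further: 0% = plate neutral controls and 100% = maraviroc near 300 nM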
# PglD inh = blocks C. jejuni PglD acetyltransferase activity; purified PglD enzyme, DTNB colorimetric CoA detection; inhibition, % at 12.5 µM; actives 0.098% (n = 360,000); AID 602405; in the data active means inhibition above about 16%, passing the limit was not always enough
# DENV2 CPE = DENV2-induced cell death inhibition; AID 651640; DENV2-infected cells, cytopathic effect rescue, plate reader; CPE inhibition, % at 9.99 µM; actives 1.7% (n = 350,000); in the data active means CPE inhibition above about 20%, passing the limit was not always enough; tested in BHK-21 cells;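 further: 0% = median of neutral control wells and 100% = median of positive control wells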
# FN deposit inh = fibronectin deposition inhibition; AID 743247; AH1F fibroblasts, Alexa488-fibronectin deposition fluorescence, overnight; actives 0.086% (n = 350,000); inhibition, % at 12.6 µM;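 active means mean inhibition across replicates of 30% or more, regardless of how many single replicates reach that level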;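 further: positive control wells lacked labelled fibronectin entirely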
#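 Material: AH1F fibroblasts assembling fluorescent fibronectin matrix; amount: 10000 AH1F cells/well; medium: DMEM, 2% serum; reagent: Alexa488-fibronectin, 24 nM final in well; dosing: single compound dose, delivered by pin transfer; incubation: 1 h adhesion, overnight exposure; detection: fluorescence after three HBSS washes, excitation 485 nm, emission 525 nm; measure: fibronectin deposition inhibition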
# rRNA inh HTS = inhibitors of bacterial rRNA selective over humanized ribosomes; E. coli WT GFP vs humanized-ribosome RFP mutants, fluorescence, 24 h; hits give low values; DMSO median 0, no signal -100; GFP signal change (wild-type ribosome), % (concentration not given with the values); actives 1.6% (n = 350,000); AID 720706;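 active means significant combined selectivity score with lowered wild-type GFP, culture density cut under 30%, mutant RFP and density less affected; inactive means any of these conditions unmet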
# * = called active by the depositor; . = not tested or not shown; [ ] = another dose, or the depositor's remark.
SMILES,PGC1a acetyl inh,Env fusion inh,PglD inh,DENV2 CPE,FN deposit inh,rRNA inh HTS
COc1ccc(Nc2oc(COc3ccc(Cl)cc3)nc2C#N)cc1,7,84*,-3,.,9,.
CC(C)(C)N1C(=O)[C@H]2[C@@H](c3ccc(Br)cc3)N3C(=O)N(c4cccc(Br)c4)C(=O)[C@@]3(Cc3ccccc3)[C@H]2C1=O,-9,.,-2,.,.,.
COc1ccc(C(=O)NNC(=O)c2cccc(F)c2)cc1,.,-10,.,1,.,-23*
CO[C@H]1CN(C)C(=O)c2cc(NC(=O)Nc3ccc4c(c3)OCO4)ccc2OC[C@H](C)NC[C@@H]1C,0,.,-3,-3,-5,8
CCCN(C)C[C@@H]1Oc2cc(C#CCC3CCCC3)ccc2S(=O)(=O)N([C@@H](C)CO)C[C@H]1C,-19,-13[16.7 µM],.,.,11,6
CN1C(=O)c2ccccc2OC1(C)Cc1ccccc1 (stereo not given),.,11,.,1,-6,-21*
CC1=CC(C)(C)N2C(=O)C3(SCC(=O)N3c3ccc(F)cc3)c3cc(C)cc1c32 (stereo not given),-93,72*,8,.,-1,.
COc1ccc2nc(C)cc(SCC(=O)NNC(=O)COc3ccccc3)c2c1,4,25,.,.,3,.
Cc1ccc(CN2[C@@H]3c4ccccc4C[C@@H]3OCCS2(=O)=O)cc1,-2,.,2,.,-9,-34
CCOC(=O)N1CCC(N(CCOC)C(=S)Nc2cccc(SC)c2)CC1,-3,3,1,6,-7,-23*
Cc1noc(C)c1S(=O)(=O)Nc1ccc2c(c1)C(=O)N([C@H](C)CO)C[C@@H](C)[C@H](CN(C)C(=O)Nc1ccccc1)OCCCC[C@@H](C)O2,4,-105[16.7 µM],6,2,-8,-1
CN(C)CC(=O)N1CC[C@@H]2[C@H]1c1cc(-c3ccccc3F)ccc1N(C)[C@@H]2CO,0,.,1,49*,5,-3
CN1C[C@@H]2[C@H](c3ccccc31)[C@@H](CO)N2C(=O)C1CC1,6,.,8,-9,-11,2
CC(C)(C)n1nc2c(c1NC(=O)Cc1ccc(F)cc1)CS(=O)(=O)C2,0,1,2,-6,2,5
COc1ccccc1CN1[C@H](CO)[C@H]2c3ccccc3N(C(=O)c3ccc(F)cc3)C[C@H]21,1,.,1,-6,.,-3
CCOC(=O)c1c(NC(=O)CSc2nnc(CNc3ccc(Cl)cc3)o2)sc(C)c1C,-5,65*,-3,.,9,.
O=C(O)C[C@@H]1C[C@@H]2c3cc(NC(=O)CC4CC4)ccc3O[C@@H]2[C@@H](CO)O1,1,-13[16.7 µM],-3,-3,-9,6
C[C@@H]1CN([C@H](C)CO)C(=O)c2cccc(N(C)C)c2O[C@H]1CN(C)Cc1ccncc1,9,11[16.7 µM],1,20*,-5,-2
Cc1onc(-c2ccccc2)c1C(=O)N/N=C/c1c(F)cccc1Cl,.,2,-6,79*,-5,1
C[C@H]1CN([C@@H](C)CO)C(=O)c2cc(N(C)C)ccc2O[C@H]1CN(C)S(=O)(=O)c1ccccc1,-7,29[16.7 µM],1,31*,.,-1
COc1ccc(NC(=S)Nc2ncccc2C)c(OC)c1,.,.,1,.,.,-31*
COc1ccc(S(=O)(=O)N(C)C[C@H]2Oc3ccc(NC(=O)Nc4cccc5ccccc45)cc3CC(=O)N([C@@H](C)CO)C[C@H]2C)cc1,-2,-7[16.7 µM],.,13,25,6

# Source: PubChem (Broad Institute)
